Measurements collected from several papers.
Lines come from different studies, so protocols differ.
CDK4 with cyclin D1: Cyclin-dependent kinase 4, with cyclin D1 (CDK4, Homo sapiens, UniProt P11802)
CDK4: Cyclin-dependent kinase 4 (CDK4, Homo sapiens, UniProt P11802)
CDK4 with cyclin D3: Cyclin-dependent kinase 4, with cyclin D3 (CDK4, Homo sapiens, UniProt P11802)

CCCCC(=O)Nc1ccc(-c2ccc3ncn(CCC)c(=O)c3c2)cn1 — remaining binding (CDK4 with cyclin D1; binding; competition with immobilised ligand; 0.5 µM): 100%
Cc1cc(O)c(-c2ccc([C@@H](C)CN(C)C)cc2)c2c1[nH]c(=O)c1sccc12 — inhibition (CDK4; enzyme activity; inhibitor; 0.1 µM): 4.95%
CNS(=O)(=O)c1ccc(Nc2ncc(C(F)(F)F)c(N3CCC[C@](C)(O)C3)n2)c(C)c1 — remaining binding (CDK4; binding; competition with immobilised ligand; 1 µM): 71%
CO[C@@H]1[C@H](N(C)C(=O)c2ccccc2)C[C@H]2O[C@]1(C)n1c3ccccc3c3c4c(c5c6ccccc6n2c5c31)C(=O)NC4 — inhibition (CDK4 with cyclin D1; enzyme activity; inhibitor; 1 µM): 4%
C[C@]1(O)CCCN(c2nc(Nc3ccc(S(=O)(=O)N[C@H]4CC[C@H](CN5CCN(c6ccc(C7CCC(=O)NC7=O)cc6F)CC5)CC4)cc3Cl)ncc2C(F)(F)F)C1 (stereo partly drawn) — remaining binding (CDK4; binding; competition with immobilised ligand; 1 µM): 93%
CC#CC(=O)N1CCC[C@H]1c1nc(-c2ccc(C(=O)Nc3ccccn3)cc2)c2c(N)nccn12 — inhibition (CDK4; enzyme activity; inhibitor; 1 µM): 0%
COc1ccc2[nH]c3c4[nH]c5ccc(OC)cc5c4c4c(c3c2c1)C(=O)NC4=O — remaining binding (CDK4 with cyclin D3; binding; 1 µM): 74%
C1=C/COCc2cc(ccc2OCCN2CCCC2)Nc2nccc(n2)-c2cccc(c2)COC/1 — remaining binding (CDK4 with cyclin D1; binding; 0.1 µM): 48%
CC(C)S(=O)(=O)c1ccc2nccc(Nc3ccc4sc(C5CCCC5)nc4c3)c2c1 — activity vs control (CDK4 with cyclin D3; enzyme activity; inhibitor; 1 µM): 102%
CN1CCN(C(=O)c2ccc(NC(=O)Nc3ccc(N(C)c4ccnc(Nc5ccc(CS(C)(=O)=O)cc5)n4)cc3)cc2)CC1 — remaining binding (CDK4 with cyclin D3; binding; 1 µM): 89%
C[C@]1(O)CCCN(c2nc(Nc3ccc(S(=O)(=O)N[C@H]4CC[C@H](CN5CCN(c6ccc(C7CCC(=O)NC7=O)cc6F)CC5)CC4)cc3F)ncc2C(F)(F)F)C1 (stereo partly drawn) — remaining binding (CDK4 with cyclin D1; binding; competition with immobilised ligand; 1 µM): 97%
C=CC(=O)N1CCC([C@@H]2CCNc3c(C(N)=O)c(-c4ccc(Oc5ccccc5)cc4)nn32)CC1 — inhibition (CDK4 with cyclin D1; enzyme activity; inhibitor; 1 µM): 0%
